Data as given in publication PMC6677593 (Molecular cancer therapeutics, 2019).
Where two headings read alike, the source gives them in different places. Blank lines part the entries; values can stand above or below the molecule they belong to.

Legend:
[1] = target: T1, glucocorticoid receptor (GR) (Homo sapiens, UniProt P04150); assay: GR antagonism assay; format: biochemical; conditions: read-out: antagonism to GR
T1 sequence (P04150 1-777): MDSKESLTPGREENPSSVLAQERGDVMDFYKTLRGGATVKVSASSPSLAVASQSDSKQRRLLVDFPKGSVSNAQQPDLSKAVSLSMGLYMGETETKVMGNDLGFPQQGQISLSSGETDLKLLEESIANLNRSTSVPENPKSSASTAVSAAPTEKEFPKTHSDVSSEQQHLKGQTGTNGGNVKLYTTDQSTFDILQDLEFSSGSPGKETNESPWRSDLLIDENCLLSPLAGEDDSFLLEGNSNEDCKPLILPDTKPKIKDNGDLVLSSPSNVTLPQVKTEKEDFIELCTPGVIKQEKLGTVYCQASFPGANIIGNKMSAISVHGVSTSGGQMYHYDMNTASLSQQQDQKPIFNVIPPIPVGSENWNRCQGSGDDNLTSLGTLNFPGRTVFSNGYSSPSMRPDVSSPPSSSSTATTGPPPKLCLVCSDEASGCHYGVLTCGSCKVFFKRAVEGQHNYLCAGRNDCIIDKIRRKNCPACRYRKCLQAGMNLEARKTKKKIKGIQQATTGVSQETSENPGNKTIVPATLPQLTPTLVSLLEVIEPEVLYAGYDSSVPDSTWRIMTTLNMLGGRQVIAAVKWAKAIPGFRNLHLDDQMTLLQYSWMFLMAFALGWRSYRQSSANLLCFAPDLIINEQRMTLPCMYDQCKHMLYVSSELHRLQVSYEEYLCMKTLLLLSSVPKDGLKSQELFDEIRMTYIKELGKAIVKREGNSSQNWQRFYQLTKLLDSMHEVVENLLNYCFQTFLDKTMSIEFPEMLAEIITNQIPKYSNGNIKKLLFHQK

[2] = rats
[3] = intraperitoneal and oral dosing
[4] = system: salmonella typhimurium strains TA98, TA100, TA1535, TA1537 and E.coli combo; assay: Ames test; conditions: with and without metabolic activation, OECD guideline no.471
[5] = system: MDA-MB-231 and BT-549 cells; assay: Annexin V/PI staining; format: cell-based, Human
[6] = human
[7] = system: MDA-MB-231 xenograft tumors; assay: MDA-MB-231 xenograft study; format: in vivo, athymic nude mice; conditions: 5 mg/kg/day s.c. 3 days/week
[8] = system: ALDH+ (CSCs) and ALDH− (non CSCs) cells; assay: Cell Titer-Glo viability of CSCs and non CSCs; format: cell-based, Human; conditions: 3 days
[9] = human; remark: listed apart in the source
[10] = system: MDA-MB-231 and BT-549 cells; conditions: 72 h
Recombinant human LIF = Recombinant human LIF (Homo sapiens, UniProt P15018); assay: Surface plasmon resonance; format: binding; conditions: SPR
Recombinant human LIF, sequence (P15018 23-202): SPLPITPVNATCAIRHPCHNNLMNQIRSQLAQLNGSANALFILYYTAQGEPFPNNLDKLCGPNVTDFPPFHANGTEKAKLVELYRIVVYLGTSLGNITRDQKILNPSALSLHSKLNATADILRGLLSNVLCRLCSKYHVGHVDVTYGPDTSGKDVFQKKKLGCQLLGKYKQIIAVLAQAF

[11] = system: CSCs from MDA-MB-231 and BT-549 cells; assay: Extreme limiting dilution assay; format: cell-based, Human; conditions: 10 days
In short: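 ALDH+ CSCs were sorted by ALDEFLUOR flow cytometry and grown in supplemented MammoCult. They were seeded at 100, 50, 20, 10, 5 and 1 cells/well on ultra-low attachment plates with vehicle or test compound. After 10 days, wells with spheres were scored at each density, and stem cell frequency was estimated by ELDA analysis.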

CYP 2D6 = CYP 2D6 (Homo sapiens, UniProt P10635)
CYP 2D6, sequence (P10635 whole entry): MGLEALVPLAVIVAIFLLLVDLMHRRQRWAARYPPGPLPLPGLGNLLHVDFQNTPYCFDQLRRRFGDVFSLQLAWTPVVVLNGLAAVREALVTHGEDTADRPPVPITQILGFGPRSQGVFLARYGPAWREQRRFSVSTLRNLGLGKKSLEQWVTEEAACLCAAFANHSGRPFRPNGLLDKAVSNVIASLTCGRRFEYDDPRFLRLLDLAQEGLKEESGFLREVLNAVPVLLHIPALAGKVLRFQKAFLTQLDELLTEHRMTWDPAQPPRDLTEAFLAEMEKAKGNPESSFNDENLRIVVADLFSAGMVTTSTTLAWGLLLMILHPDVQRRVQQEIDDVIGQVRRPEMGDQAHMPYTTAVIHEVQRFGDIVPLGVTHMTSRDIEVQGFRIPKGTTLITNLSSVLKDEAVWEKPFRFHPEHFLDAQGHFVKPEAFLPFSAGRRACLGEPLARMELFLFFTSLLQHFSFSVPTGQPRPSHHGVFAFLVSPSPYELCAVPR

[12] = human; remark: listed apart in the source
[13] = system: MDA-MB-231 and SUM-159 cells; assay: Clonogenic survival assay; format: cell-based, Human; conditions: EC359 20 nM
[14] = system: STAT3-Luc reporter in BT-549 and MDA-MB-231 cells; assay: STAT3-luc reporter gene assay; format: cell-based, Human; conditions: BT-549, EC359 50 nM pretreatment 1 h
In short: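 MDA-MB-231 and BT-549 lines stably transduced with a STAT3-firefly luciferase reporter lentivirus were serum-starved for 24 h and pretreated with test compound (50 nM) for 1 h. They were then stimulated with LIF, CTF1, OSM or CNTF at indicated concentrations for 24 h. Lysates in passive lysis buffer were read by dual-luciferase luminescence; n=3.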

BT-549 cells = assay: MTT cell viability assay on BT-549 cells; format: cell-based, Human; conditions: BT-549 model cells (Fig. 1B)
[15] = system: MDA-MB-231 and BT-549 cells; assay: Matrigel invasion chamber assay; format: cell-based, Human; conditions: EC359 25 nM, 22 h
GR = target: T2, GR (Homo sapiens, UniProt P04150); assay: In vitro steroid receptor binding assays; conditions: receptor binding studies (Fig. 1C)
T2 sequence (P04150 1-777): T1 sequence (P04150 1-777)

[16] = system: TNBC cells (BT-549, SUM-159, MDA-MB-231, HCC1937, MDA-MB-468, HCC1806); assay: MTT cell viability assay in TNBC cells; format: cell-based, Human; conditions: read-out: IC50, cell viability of TNBC cells, 5 days
[17] = system: LIFR downstream signaling in MDA-MB-231 and BT-549 cells; assay: Western blotting of LIFR downstream signaling; format: cell-based, Human
In short: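 After 24 h serum starvation and 1 h pretreatment with test compound (100 nM), cells were stimulated for 10 min with LIF (MDA-MB-231, BT-549), or with OSM or CNTF at 10 ng (BT-549). For downstream kinases, cells were treated with 100 nM. Lysates were made in RIPA with protease/phosphatase inhibitors and blotted with ECL detection. p-STAT3 bands were quantified, normalized to total STAT3 and expressed as fold over control.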

TNBC PDX tumors = assay: TNBC patient derived xenograft; format: in vivo, SCID mice; conditions: 10 mg/kg/day s.c. 3 days/week

IC50 [1]: 0.0798 µM
Compound: C#CC(F)(F)[C@]1(O)CC[C@H]2[C@@H]3CCC4=CC(=O)CCC4=C3[C@@H](c3ccc(C4CC4)cc3)C[C@@]21C [EC330]

Compound: C#CC(F)(F)[C@]1(O)CC[C@H]2[C@@H]3CCC4=CC(=O)CCC4=C3[C@@H](c3ccc(-c4c(C)cc(C)cc4C)cc3)C[C@@]21C [EC359]
AUC0-inf ([2]; IV 5 mg/kg): 15573.91 ng·h/mL | AUC0-last ([2]; IV 5 mg/kg): 15544.36 ng·h/mL | T½ ([2]; IV 5 mg/kg): 3.86 h | mean C0 ([2]; IV 5 mg/kg): 74669.11 ng/mL | AUC0-inf ([2]; oral 10 mg/kg): 3876.82 ng·h/mL | AUC0-last ([2]; oral 10 mg/kg): 3792.26 ng·h/mL | Tmax ([2]; oral 10 mg/kg): 2.67 h | mean Cmax ([2]; oral 10 mg/kg): 919.50 ng/mL | bioavailability (PK) [3]: Good bioavailability | mutagenicity (Ames test) [4]: non-mutagenic | Annexin V positive cells [5]: significantly increased | Metabolic stability [6]: moderate | body weights of mice [7]: remained unchanged | proliferating cells (Ki-67 positive cells) in tumors [7]: fewer proliferating cells | tumor progression (tumor volume) [7]: significantly reduced | activation of STAT3 target genes in tumors ([7]; RT-qPCR): significant decrease | viability of ALDH+ and ALDH− cells [8]: similarly inhibited | plasma stability [9]: moderate | caspase 3/7 activity [10]: significantly increased | binding to LIF (Recombinant human LIF): binding to LIFR, but not LIF | self renewal of CSCs [11]: significantly reduced | CYP 2D6 inhibition (CYP 2D6): inhibits 2D6 | plasma protein binding [12]: high | colony formation ability [13]: significantly reduced | LIF stimulated STAT3 reporter activity [14]: inhibited | OSM, CNTF and CTF1 mediated STAT3 activity [14]: blocked | inhibitory activity in cell viability assay (BT-549 cells): significant inhibitory activity on par with EC330 | invasion potential [15]: significantly reduced | affinity to GR (GR): lack of affinity | IC50 [16]: 0.01 to 0.05 µM | STAT3 activation by OSM and CNTF (phosphorylation) ([17]; BT-549, EC359 100 nM 1 h, then OSM or CNTF 10 ng, 10 min): reduced | LIF activation of STAT3 (phosphorylation) ([17]; EC359 100 nM 1 h, then LIF 10 min, BT-549 and MDA-MB-231): substantially reduced | body weight (TNBC PDX tumors): did not affected | proliferating cells (Ki-67) in PDX tumors (TNBC PDX tumors): fewer proliferating cells | tumor progression (tumor volume) (TNBC PDX tumors): significantly reduced
